Experimental data reported in ChEMBL document CHEMBL1799981, “Synthesis and evaluation of nitric oxide-releasing derivatives of 3-n-butylphthalide as anti-platelet agents” (Bioorg Med Chem Lett, 2011).

Key:
[1] = Antiplatelet activity in rabbit platelet rich plasma assessed as inhibition of ADP-induced aggregation at 1 mM treated for 5 mins before ADP challenge by turbidimetry; assay type: functional; conditions: Oryctolagus cuniculus
Summary of the method: (§1)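 Rabbit PRP (low-speed spin 500 rpm 10 min; PPP from 3000 rpm 10 min as reference) pre-treated in duplicate with vehicle, reference drug or compound for 5 min, then ADP 10 µM final at 37 °C for 5 min. Aggregation followed by optical density (Born turbidimetry). % inhibition versus vehicle-treated ADP-exposed controls; IC50 by nonlinear regression, top concentration 1.0 mM. Mean ± S.D., n = 4.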

[2] = Antiplatelet activity in rabbit platelet rich plasma assessed as inhibition of ADP-induced aggregation treated for 5 mins before ADP challenge by turbidimetry; assay type: functional; conditions: Oryctolagus cuniculus; summary of the method: as §1
[3] = Induction of NO release from the compound in phosphate buffer at pH 7.4 at 0.1 mM incubated for 15 to 300 mins measured every 15 mins for 120 mins and every 30 mins for remaining time by Griess assay; assay type: physicochemical; conditions: pH 7.4, 100 µM
Summary of the method: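 Compound at 0.1 mM in PBS pH 7.4 containing 2% DMSO and 5.0 mM L-cysteine, incubated at 37 °C for 15–300 min. Sampled every 15 min up to 120 min, then every 30 min. Samples (2 mL) mixed with Griess reagent, 37 °C 10 min, absorbance at 540 nm. NO quantified against nitrite standards; means per time point.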

[4] = Aqueous solubility of the compound; assay type: physicochemical; conditions: buffer
[5] = Antiplatelet activity in rabbit platelet rich plasma assessed as inhibition of ADP-induced aggregation at 1 mM treated for 5 mins before ADP challenge by turbidimetry in presence of endogenous NO scavenger hemoglobin; assay type: functional; conditions: Oryctolagus cuniculus
Summary of the method: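 Rabbit PRP exposed to compound at 1.0 mM for 5 min at 37 °C together with hemoglobin 20 µM (NO scavenger), then challenged with ADP 10 µM. Aggregation monitored turbidimetrically. Inhibition relative to vehicle-treated ADP-exposed controls. Mean ± SD from several independent experiments; Student's t test.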

| SMILES | Activity [3] | inhibition at 1000 µM [1] | also measured |
| --- | --- | --- | --- |
| COc1cc(/C=C/C(=O)NCCO[N+](=O)[O-])ccc1O |  | 51.3% |  |
| CCCCC(OC(=O)CN1CCCCC1)c1ccccc1C(=O)Oc1ccc(/C=C/C(=O)NCCO[N+](=O)[O-])cc1OC.Cl (centres undefined) | 0.06 µg/mL | 83% | IC50 [2]: 39.4 µM |
| CCCCC(OC(=O)CN1CCCCC1)c1ccccc1C(=O)Oc1ccc(/C=C/C(=O)NCCO[N+](=O)[O-])cc1.Cl (centres undefined) |  | 82.4% | solubility [4]: soluble |
| CC(=O)Oc1ccccc1C(=O)O [ASPIRIN] |  | 68.5% |  |
| CCCCC(OC(=O)CN(CC)CC)c1ccccc1C(=O)Oc1ccc(/C=C/C(=O)NCCCO[N+](=O)[O-])cc1.Cl (centres undefined) |  | 82.1% | solubility [4]: soluble |
| CCCCC(OC(=O)CN(CC)CC)c1ccccc1C(=O)O (centres undefined) |  | 67.2% |  |
| CCCCC(OC(=O)CN(CC)CC)c1ccccc1C(=O)Oc1ccc(/C=C/C(=O)NCCO[N+](=O)[O-])cc1OC.Cl (centres undefined) | 0.057 µg/mL | 83% | inhibition at 1000 µM [5]: 54.4%; solubility [4]: soluble; IC50 [2]: 54.4 µM |
| CCCCC(OC(C)=O)c1ccccc1C(=O)Oc1ccc(/C=C/C(=O)NCC(C)O[N+](=O)[O-])cc1OC (centres undefined) | 0.027 µg/mL |  |  |
| CCCCC1OC(=O)c2ccccc21 (racemic) [RAC-3-N-BUTYLPHTHALIDE] |  | 67.8% |  |

More lines, main results first:

| Activity [3] | SMILES | inhibition at 1000 µM [1] | also measured |
| --- | --- | --- | --- |
| 0.022 µg/mL | CCCCC(OC(C)=O)c1ccccc1C(=O)Oc1ccc(/C=C/C(=O)NCCO[N+](=O)[O-])cc1 (centres undefined) |  |  |
| 0.043 µg/mL | CCCCC(OC(=O)CN1CCOCC1)c1ccccc1C(=O)Oc1ccc(/C=C/C(=O)NCCO[N+](=O)[O-])cc1.Cl (centres undefined) |  |  |
